Measured values gathered from unrelated publications.
Protocols differ between the studies behind these lines.
Target: Tyrosine-protein kinase BTK (BTK, Homo sapiens, UniProt Q06187)

CN(C)C1CCN(CC#Cc2nn(C3CCCC3)c3nc(NCc4ccccc4)ncc23)C1 (stereo not shown) — inhibition (enzyme activity, inhibitor, FRET; 10 µM): 22%
CCCS(=O)(=O)Nc1ccc(F)c(C(=O)c2c[nH]c3ncc(-c4ccc(Cl)cc4)cc23)c1F — inhibition (enzyme activity, inhibitor; 1 µM): < 10%
CNc1cccc2cc(C(=O)Nc3ccc(C(=O)O)cc3)c(=O)[nH]c12 — inhibition (enzyme activity, inhibitor; 10 µM): 2.1%
CNC(=O)c1cc(Oc2ccc(NC(=O)Nc3ccc(Cl)c(C(F)(F)F)c3)cc2)ccn1 — inhibition (enzyme activity, inhibitor; 0.3 µM): 1%
COc1cc2ncnc(Nc3ccc(Oc4ccccc4)cc3C)c2cc1OC — inhibition (enzyme activity, inhibitor; 1 µM): 71%
Cc1ccc(Nc2nccc(N(C)c3ccc4c(C)n(C)nc4c3)n2)cc1S(N)(=O)=O — inhibition (enzyme activity, inhibitor; 10 µM): 72%
CCN(CC)CCNC(=O)c1c(C)[nH]c(/C=C2\C(=O)Nc3ccc(F)cc32)c1C — inhibition (binding, competition with immobilised ligand; 0.1 µM): 91.3%
CCN(CC)CCNC(=O)c1c(C)[nH]c(/C=C2\C(=O)Nc3ccc(F)cc32)c1C — inhibition (enzyme activity, inhibitor; 10 µM): 85%
O=C(CSc1nc2nccnc2c(=O)n1CCc1ccccc1)Nc1nccs1 — inhibition (enzyme activity, inhibitor; 10 µM): 4%
C=CC(=O)Nc1cc(Nc2nccc(Nc3cc(Cl)c(F)cc3C(C)(C)O)n2)c(OC)cc1N1CC[C@@H](N(C)C)C1 — inhibition (enzyme activity, inhibitor; 1 µM): 96%
CNCc1ccc(-c2cc(-c3nc(-c4ccc(S(=O)(=O)C(C)C)cc4)cnc3N)on2)cc1 — inhibition (enzyme activity, inhibitor; 0.4 µM): 4%
COc1ccc(F)cc1C(=O)NCc1ccc(-c2nn([C@@H](C)C(F)(F)F)c(N)c2C(N)=O)cc1 — inhibition (enzyme activity, inhibitor, radiometric; 0.1 µM): 97%
CC/C(=N\NC(=O)NCc1cccc(O)c1)c1ccc(O)c(C)c1O — inhibition (enzyme activity, inhibitor; 0.1 µM): -0.2%
